In ChEMBL document CHEMBL4513216, “Probing the Open Global Health Chemical Diversity Library for Multistage-Active Starting Points for Next-Generation Antimalarials” (ACS Infect Dis, 2020):

Assay: Toxicity liver stage against HepG2, at 10uM
Type: cell-based
Design: test concentration 10 uM, cell line HepG2-A16-CD81EGFP
Settings: human, HepG2-A16-CD81EGFP cells; read-out: INHIBITION
Method in brief: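 Uninfected HepG2-A16-CD81EGFP cells, 3 × 10^3 per well, 1536-well, plated on prespotted compound at 10 μM final, parasite-free screening media added to match infected plates; puromycin 10 μM positive, DMSO 0.5% negative; run in parallel with 48 h PbLuc assay at 37 °C, 5% CO2; viability by CellTiter-Glo luminescence, normalized to controls.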

Row | SMILES | cytotoxicity at 10 µM [%]
1 | Cc1nnc([C@H]2CCN(CCCc3ccccc3)C2)o1 | 2.87
2 | CCOC(=O)C(C)NC(=O)N1CCN(c2nc3ccccc3n2C)CC1 (stereo not given) | 3.39
3 | O=C(NC[C@@H]1CCCO1)c1cccnc1N1CCCC1c1ccccc1 (stereo not given in full) | 3.95
4 | CN(CCc1ccccc1)C(=O)c1cccnc1OCC(F)(F)F | 13.5
5 | COc1ccc2[nH]c(C(=O)NCC3(N)CCCC3)cc2c1 | 4.3
6 | COCCCN(Cc1ccccn1)S(=O)(=O)c1ccc(OC)cc1 | 5.85
7 | CCc1c(-c2ccccc2)nc2c(c(C)c(C)n2CCN(C)C)c1N | 17.7
8 | Cc1nn(C)c2nc(C(C)C)cc(C(=O)Nc3n[nH]c(C4CC4)n3)c12 | -4.38
9 | O=C1CC(NS(=O)(=O)c2ccc(Cl)cc2)CN1 (stereo not given) | 6.66
10 | Cc1ccc(S(=O)(=O)NCCc2ccoc2)s1 | 2.69
11 | O=C(CCC(=O)N1CCC(Oc2ncccc2Br)CC1)c1ccccc1 | 30.4
12 | CS(=O)(=O)C1CCN(S(=O)(=O)Cc2cccc(F)c2)CC1 | -19.1
13 | O=C(Cc1cccs1)NCC1Cn2nnc(-c3ccoc3)c2CO1 (stereo not given) | 6.06
14 | CCN1C(=O)CC[C@@H]2[C@H]1CCN2S(=O)(=O)Cc1ccc(C)cc1 | 0.0218
15 | CN(Cc1cn2c(n1)CN(C(=O)C1CCCO1)CC2)Cc1ccco1 (stereo not given) | 8.24
16 | O=C(NCC1CC1)C1CN(C(=O)c2ccco2)CC12CCOCC2 (stereo not given) | 6.61
17 | Cn1ncc2c1NC(=O)CC2c1ccc(O)cc1 (stereo not given) | 24.3
18 | Cn1cccc1C(=O)NCc1cnc2n1CCN(C(=O)N1CCCC1)C2 | -5.61
19 | Cc1c(-c2cc(-c3cnn(C)c3C)n(CC(=O)NC3CC3)n2)cnn1C | 9.26
20 | CCn1nc(C)c2c1cnn2CC(=O)Nc1ccc(OC)cc1C | -80.1
21 | Cn1ncc(C(=O)O)c1C(=O)Nc1nc2ccccc2s1 | 7.9
22 | Cn1nc(C2CCN(C(=O)c3cnccn3)C2)cc1CCO (stereo not given) | 9.95

Row | SMILES | cytotoxicity at 10 µM [%]
23 | O=C(CCc1cccnc1)N1CCCCC1c1ccn2ccnc2n1 (stereo not given) | -4.28
24 | CNc1cncc(C2CCCN2Cc2cccc(C)n2)n1 (stereo not given) | -8.3
25 | CO[C@H]1CCN(C(=O)c2ccc3oc(C)cc3c2)C[C@@]12CCCO2 | 25.9
26 | CC(=O)N1CCN([C@@H]2CCC[C@@H](N(C)C(=O)C3CC3)[C@H]2O)CC1 | -5.97
27 | Cc1cnn(CC(C)NCc2ccc(C#N)cc2F)c1 (stereo not given) | -7.44
28 | O=C(Cc1ccc(F)cc1F)NCC(=O)Nc1ccccn1 | 3.24
29 | CC1CCCN(S(=O)(=O)NCCCn2ccc3ccccc32)C1 (stereo not given) | 13.6
30 | CC(NCc1cccc(NC(=O)C2CCCCC2)c1)c1cnn(C)c1 (stereo not given) | -0.26
31 | COc1ccc(N2CCC(NC(=O)c3sccc3C)CC2)cc1 | -2.28
32 | Cc1ccc(-c2cc(C(=O)NCC3CCOC3)n[nH]2)s1 (stereo not given) | -4.09
33 | Cc1nc(CC2CCCN(Cc3nc4ccccc4c(=O)[nH]3)C2)no1 (stereo not given) | -44
34 | Cc1cnc(C(=O)N2CCC(COCc3ccccc3)C2)cn1 (stereo not given) | 7.54
35 | CC(C)(C)c1nc(CC(=O)NCCC(=O)Nc2ccncc2)cs1 | 12.8
36 | Cc1cn2c(CN(C)C(=O)c3nccnc3N)c(C)nc2s1 | -4.12
37 | Cc1cc(CNc2cccc(C(=O)N(C)c3ccccc3)c2)no1 | 2.95
38 | COc1cccc(C(=O)NCc2ccccc2S(=O)(=O)N(C)C)c1 | -5.52
39 | COc1cc2nc(NCc3scnc3C)nc(N)c2cc1OC | 6.34
40 | CNC(=O)CN1CCC(c2cc(OC)cc(OC)c2)C1 (stereo not given) | 4.38
41 | CC(C)COc1cncc(NC(CO)c2ccco2)n1 (stereo not given) | -5.08
42 | COCc1noc(C2(c3ccc(Cl)cc3)CCOCC2)n1 | 1.86
43 | c1ccc(-c2noc(CNC3CCCN(c4cccnn4)C3)n2)nc1 (stereo not given) | 4.86
44 | CCc1nc(C(=O)N2CCN(CCc3ccc(OC)cc3)CC2)c[nH]1 | -9.56

Row | SMILES | cytotoxicity at 10 µM [%]
45 | O=S(=O)(CCc1ccccc1)Cc1nc(C2CC2)no1 | 1.03
46 | CCc1nc(Cn2c(=O)n(C)c3ccccc32)no1 | -45.1
47 | Cc1cc(CNCCNS(C)(=O)=O)sc1Br | -4.6
48 | CCOCC(=O)Nc1nccn1Cc1ccc(Br)cc1 | -44.8
49 | COc1cccc(CNCc2nnc3n2CC(C(F)(F)F)CC3)c1 (stereo not given) | 14
50 | O=C(CCc1ccccn1)N1CCc2cc(Cl)cc(Cl)c2C1 | -40.9
51 | Cc1cnc(C(=O)N2C[C@H](N3CCOCC3)[C@@H]3OCCC[C@@H]32)cn1 | -107
52 | CCOC1COC2(CCN(S(=O)(=O)c3ccc(F)cc3)CC2)C1 (stereo not given) | -109
53 | CC(C)N1CCC2(CC1)CC(c1cccnc1)C(=O)N2 (stereo not given) | -67.2
54 | COCCN1C[C@H]2[C@@H](C1)N(C(=O)COc1ccccc1)CC[C@H]2OC | -1.34
55 | CNc1nc2c(s1)C(=O)CN(C(=O)[C@@H](N)Cc1cccc(OC)c1)C2 | -4.08
56 | CC(C)[C@H](NS(C)(=O)=O)C(=O)NCc1cc(-c2cccc(Cl)c2)nn1C | -5.47
57 | C=C(C)COc1cccc(CN(C)C(C)c2nccs2)c1 (stereo not given) | -49.2
58 | CC(=O)N1C[C@H]2CNC[C@@]2(C(=O)NCCNc2ccncc2C)C1 | -6.4
59 | OC1(CN2CCCC2)CCCN(Cc2cnc(-c3ccccc3)nc2)C1 (stereo not given) | -11.9
60 | CN(Cc1cnn(C)c1)C1CCN(c2cccc(-c3cscn3)c2)CC1 | -0.724
61 | O=C(c1ncc[nH]1)N1CCC(Cn2cc(-c3cccc(Cl)c3)nn2)CC1 | -12.8
62 | CN1CCC(Cc2noc(-c3cccc(OCC(N)=O)c3)n2)CC1 | -4.42
63 | Cc1cc(CC(C)Nc2nc(C3CCCC3)nc3c2cnn3C)[nH]n1 (stereo not given) | -6.12
64 | CC(Cn1cncn1)NCCN1CCc2ccccc2C1 (stereo not given) | -1.27
65 | CC(C)C1CN(S(=O)(=O)C2CC2)CCCN1Cc1ccc(F)cc1 (stereo not given) | 7.01
66 | CCCn1cc(C(=O)NCCc2ccncc2)c(C)n1 | 11.2

Row | SMILES | cytotoxicity at 10 µM [%]
67 | CN(C)C(C(=O)N1CC(Oc2ccccc2F)C1)c1ccccc1F (stereo not given) | -0.598
68 | NC(=O)CN1CC2(CCC1=O)CCN(Cc1ccc(Cl)c(F)c1)CC2 | -5
69 | CCNc1ccnc(NC2CCN(C(=O)c3ccc(C)cc3)CC2)n1 | 5.09
70 | COc1ccc(OC)c(-n2cnnc2CN)c1 | -4.4
71 | COc1ccccc1OCCCc1cc(C#N)ccn1 | -11.5
72 | CC(=O)Nc1ccc(CNC(=O)CNCc2nnc(C)o2)cc1 | 10.7
73 | O=C(c1cccnc1N1CCOC(c2ccc(Cl)cc2)C1)N1CCCC1 (stereo not given) | 7.21
74 | CCc1n[nH]c(C(=O)N2CCCC3(CN(C)C(=O)O3)C2)c1C (stereo not given) | -44.7
75 | CC(CN1CCC2(CC1)c1nc[nH]c1CCN2S(C)(=O)=O)C(F)(F)F (stereo not given) | -8.51
76 | O=C1CCC2(CCCN(C(=O)c3cscn3)C2)CN1CCc1c[nH]cn1 (stereo not given) | -13
77 | NC(=O)C1CCN(C(=O)c2cccc(CN3CCOCC3)c2)CC1 | -20
78 | Cc1ccccc1N1CCN(C(=O)c2ccc[nH]2)C(C)C1 (stereo not given) | -8.68
79 | Clc1ccc(C2NCCc3cc4c(cc32)OCCO4)cc1 (stereo not given) | -16.3
80 | O=C1NCC2(CCCN(CCc3ccccc3)C2)Oc2ccccc21 (stereo not given) | 2.93
81 | Cc1cccc(N2CCN(C(=O)CCc3c(C)noc3Cl)CC2)c1 | -9.73
82 | CCc1noc(C)c1C(=O)N1CCCC1Cn1cccn1 (stereo not given) | -3.04
83 | O=C1COc2cc(C(=O)NS(=O)(=O)c3ccc(F)cc3)ccc2N1 | -8.47
84 | CCN(CC1CCOC1)C(=O)c1ccccc1S(C)(=O)=O (stereo not given) | -0.945
85 | Cc1csc(N2CCN(CC(=O)NC3CCOCC3)CC2C)n1 (stereo not given) | -7.13
86 | NC(=O)C1CCN(CCc2ccc(NC(=O)C3CC3)cc2)CC1 | -7.72
87 | CC(C)n1cc(CN2CCCN(C(=O)COC3CCCC3)CC2)cn1 | -15.5
88 | CCc1nnc2n1CCN(CC(=O)Nc1cc(C)nn1C)C2 | 6.98

Row | SMILES | cytotoxicity at 10 µM [%]
89 | CCN(Cc1ccc2c(c1)OCCO2)C(=O)NC(C)Cn1cccn1 (stereo not given) | -10.6
90 | COc1cc(CNc2cc(N3CCCC3CO)ncn2)ccn1 (stereo not given) | -28.5
91 | O=C1NCC(C(=O)Nc2ncc(Cc3ccccc3)s2)N1 (stereo not given) | 5.92
92 | CC(C(=O)NCc1ccc(N2CCCC2)nc1)S(C)(=O)=O (stereo not given) | -13.4
93 | COc1ccc(CCCNCc2c(C)nn(C)c2N(C)C)cc1OC | -19.2
94 | c1cnn(CC2CN(Cc3nc(-c4ccoc4)no3)CCO2)c1 (stereo not given) | -23.8
95 | CN1CCOC(CNCc2csc(C3CCCC3)n2)C1 (stereo not given) | -0.383
96 | CS(=O)(=O)N1CCC(NC(=O)COc2ccc(Br)cc2Cl)CC1 | 3.25
97 | Cc1ccc(C(=O)N2CCCC(c3nncn3C)C2)c(C)c1 (stereo not given) | -14.1
98 | Cn1cc(C2CCCN2CCCc2nc(-c3cccs3)no2)cn1 (stereo not given) | -6.88
99 | Cc1cc(C(=O)NCc2cccnc2OC(C)C)no1 | -7.37
100 | Cc1ccc(CN2CC[C@H]3CO[C@H](CN4CCN(C)CC4)[C@H]3C2)o1 | -118
101 | Cn1nccc1-c1nnn2c1COCC(CNC1CCOCC1)C2 (stereo not given) | -103
102 | COCC1CN(Cc2ccncc2)Cc2nnn(CC3CC3)c21 (stereo not given) | -5.91
103 | Cn1ccnc1CN1CC[C@@H](NS(C)(=O)=O)[C@@H]1Cc1ccccc1 | -77.2
104 | Cn1cnc2c1C(COCC1CCOCC1)CN(C(=O)C1CC=CC1)C2 (stereo not given) | -75.5
105 | Cn1cncc1CNC1CC2(CCN(CC3CC3)CC2)c2ccccc21 (stereo not given) | 0.565
106 | CS(=O)(=O)N1CCOCC2(CN(Cc3nccs3)CCO2)C1 (stereo not given) | 7.49
107 | CCS(=O)(=O)N1CCC2(CC1)CN(c1cccnc1)C(=O)CO2 | -109
108 | CC(C)N(C)Cc1cncc2c1CCN(C(=O)c1ccccc1F)C2 | 2.35
109 | CCc1ccc(NC(=O)N2C[C@@H]3C[C@H](C(=O)N4CCCC4)[C@H](C2)O3)cc1 | -6.71
110 | CN(C)S(=O)(=O)N1C[C@H]2CC[C@@H](C1)N(Cc1ccc3nsnc3c1)C2 | -7.7
